Among the data in ChEMBL document CHEMBL4311947, “Discovery of Novel Naphthylphenylketone and Naphthylphenylamine Derivatives as Cell Division Cycle 25B (CDC25B) Phosphatase Inhibitors: Design, Synthesis, Inhibition Mechanism, and in Vitro Efficacy against Melanoma Cell Lines” (J Med Chem, 2019) are Ki, inhibition and Activity values, retold here.

Assay [1] concerns the target T1, M-phase inducer phosphatase 2 (Homo sapiens, UniProt P30305).
T1 sequence (P30305 whole entry): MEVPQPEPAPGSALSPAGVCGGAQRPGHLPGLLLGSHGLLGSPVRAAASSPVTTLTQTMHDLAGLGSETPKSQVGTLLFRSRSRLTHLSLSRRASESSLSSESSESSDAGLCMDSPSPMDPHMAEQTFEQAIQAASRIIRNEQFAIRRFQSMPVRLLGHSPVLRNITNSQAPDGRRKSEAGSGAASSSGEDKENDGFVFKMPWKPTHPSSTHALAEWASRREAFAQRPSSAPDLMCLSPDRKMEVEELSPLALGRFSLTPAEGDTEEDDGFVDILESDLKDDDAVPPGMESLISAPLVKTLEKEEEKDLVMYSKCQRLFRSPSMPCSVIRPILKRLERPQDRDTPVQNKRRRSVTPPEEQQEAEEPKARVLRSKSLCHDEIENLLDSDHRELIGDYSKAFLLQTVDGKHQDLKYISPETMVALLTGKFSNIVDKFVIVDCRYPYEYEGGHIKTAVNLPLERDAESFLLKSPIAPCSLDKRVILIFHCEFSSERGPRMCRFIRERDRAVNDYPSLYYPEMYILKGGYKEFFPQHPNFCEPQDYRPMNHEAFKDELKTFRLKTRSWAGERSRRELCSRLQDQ
Briefly: Non-competitive inhibition of N-terminal His6-tagged human CDC25B (377 to 550 residues) expressed in Escherichia coli BL21(DE3) cells using OMFP as substrate by double reciprocal Lineweaver-Burk plot analysis. The method, boiled down: (§1)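 Recombinant CDC25 form (15–25 nM) in 20 mM Tris-HCl pH 7.8, 0.5 mM TCEP, 1% (v/v) DMSO, with or without inhibitor. Reaction started with 0.5–25 µM OMFP; O-methylfluorescein formation followed continuously at 30°C (ex 485/em 530 nm). Initial rates (AU/min) analysed in Lineweaver-Burk plots for Vmax, KM and mechanism; Ki averaged from at least three independent experiments, only roughly estimated for mixed inhibition.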

In assay [2] the target is T1, M-phase inducer phosphatase 2. In words: Uncompetitive inhibition of N-terminal His6-tagged human CDC25B (377 to 550 residues) expressed in Escherichia coli BL21(DE3) cells using OMFP as substrate by double reciprocal Lineweaver-Burk plot analysis. The method, boiled down:
as §1

For assay [3], the target named is T2, M-phase inducer phosphatase 2 (Homo sapiens) (UniProt P30305).
T2 sequence (whole entry): T1 sequence (P30305 whole entry)
Briefly: Inhibition of N-terminal His6-tagged human CDC25B (377 to 550 residues) expressed in Escherichia coli BL21(DE3) cells assessed as reduction in Vmax using OMFP as substrate by double reciprocal Lineweaver-Burk plot analysis. In outline: as §1

Assay [4] addresses T2, M-phase inducer phosphatase 2 (Homo sapiens). In words: Inhibition of N-terminal His6-tagged human CDC25B (377 to 550 residues) expressed in Escherichia coli BL21(DE3) cells at 4 uM by spectrofluorimetric analysis. In outline: (§2)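 Intrinsic fluorescence of 1 µM recombinant CDC25B in 20 mM Tris·HCl pH 7.8, 0.5 mM TCEP, 0.5% (v/v) DMSO, recorded at 20°C with 280 nm excitation and 10 nm slits, without or with added NPA derivative. OMFP substrate omitted.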

For assay [5], the target named is T3, M-phase inducer phosphatase 3 (Homo sapiens, UniProt P30307).
T3 sequence (P30307 whole entry): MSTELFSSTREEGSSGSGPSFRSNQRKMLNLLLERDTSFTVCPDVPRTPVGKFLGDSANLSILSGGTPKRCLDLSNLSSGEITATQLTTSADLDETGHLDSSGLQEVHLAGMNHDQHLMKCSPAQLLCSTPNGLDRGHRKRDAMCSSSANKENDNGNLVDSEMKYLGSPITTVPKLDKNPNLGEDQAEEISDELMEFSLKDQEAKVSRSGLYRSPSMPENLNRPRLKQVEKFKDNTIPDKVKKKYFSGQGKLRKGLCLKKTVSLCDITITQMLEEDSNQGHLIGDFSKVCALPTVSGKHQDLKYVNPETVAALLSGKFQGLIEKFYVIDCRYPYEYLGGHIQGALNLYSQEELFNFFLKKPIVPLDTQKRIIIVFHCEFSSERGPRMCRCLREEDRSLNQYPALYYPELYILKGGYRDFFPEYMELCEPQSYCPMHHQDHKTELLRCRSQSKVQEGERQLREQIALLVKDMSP
Briefly: Inhibition of N-terminal His6-tagged human CDC25C (280 to 454 residues) expressed in Escherichia coli BL21(DE3) cells using OMFP as substrate by double reciprocal Lineweaver-Burk plot analysis. In outline:
as §1

Assay [6] has as its target T4, M-phase inducer phosphatase 1 (Homo sapiens, UniProt P30304).
T4 sequence (P30304 whole entry): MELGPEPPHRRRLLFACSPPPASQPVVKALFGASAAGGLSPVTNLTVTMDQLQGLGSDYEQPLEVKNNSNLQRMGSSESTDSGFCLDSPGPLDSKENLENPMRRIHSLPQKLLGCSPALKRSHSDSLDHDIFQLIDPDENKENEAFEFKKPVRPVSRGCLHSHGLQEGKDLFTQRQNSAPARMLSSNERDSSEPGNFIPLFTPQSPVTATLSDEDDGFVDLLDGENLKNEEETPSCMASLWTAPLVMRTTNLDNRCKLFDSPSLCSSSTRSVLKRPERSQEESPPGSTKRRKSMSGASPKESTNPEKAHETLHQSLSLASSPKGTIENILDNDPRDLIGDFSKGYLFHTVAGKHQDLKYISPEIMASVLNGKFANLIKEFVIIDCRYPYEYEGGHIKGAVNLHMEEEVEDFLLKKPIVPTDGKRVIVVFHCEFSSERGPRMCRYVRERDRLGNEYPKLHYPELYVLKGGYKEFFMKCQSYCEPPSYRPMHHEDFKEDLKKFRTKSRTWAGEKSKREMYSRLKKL
Briefly: Inhibition of N-terminal His6-tagged human CDC25A (336 to 508 residues) expressed in Escherichia coli BL21(DE3) cells using OMFP as substrate by double reciprocal Lineweaver-Burk plot analysis. In outline:
as §1

Assay [7] deals with T1, M-phase inducer phosphatase 2. Briefly: Mixed inhibition of N-terminal His6-tagged human CDC25B (377 to 550 residues) expressed in Escherichia coli BL21(DE3) cells using OMFP as substrate by double reciprocal Lineweaver-Burk plot analysis. The method, boiled down: as §1
Assay [8] has as its target T2, M-phase inducer phosphatase 2 (Homo sapiens). In words: Inhibition of N-terminal His6-tagged human CDC25B (377 to 550 residues) expressed in Escherichia coli BL21(DE3) cells at 1.5 uM by spectrofluorimetric analysis. In outline:
as §2

Assay [9] shares this target. Briefly: Inhibition of N-terminal His6-tagged human CDC25B (377 to 550 residues) expressed in Escherichia coli BL21(DE3) cells at 3 uM by spectrofluorimetric analysis. In outline: as §2
For another assay, the system named is A2058. In words: Cytotoxicity against human A2058 cells at 50 uM after 48 hrs by MTT assay. It counts as functional, cell-based. In outline:
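Cells seeded at 4×10^4/well, treated 24 h after plating with inhibitor or 0.5% (v/v) DMSO vehicle for 24, 48 or 72 h. MTT added, 3 h at 37°C under 5% CO2, formazan solubilised, absorbance at 570 nm. Viability in arbitrary units, mean ± SE of at least three independent experiments versus control. Cells grown in DMEM/10% FBS at 37°C, 5% CO2; BJ-5ta cultured in 4:1 DMEM/Medium 199 with hygromycin B.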
For orientation: Tetrazolium assays rely on reduction of a dye to a coloured formazan, in cell work by metabolically active cells.

Activity calls are given as the source filed them. The rule behind the calls is not given here.

As usually defined, the Ki is the dissociation constant of the complex between target and ligand, obtained from inhibition or displacement. The low end stands for higher affinity, the high end for lower affinity. As for `Nc1cccc2c(Nc3cccc(C(=O)O)c3)cccc12` [listing 1 of 3 here], in assay [1], the Ki worked out at 0.8 µM.

Turning to `CCOC(=O)c1ccccc1Nc1cccc2ccccc12`, the Ki stood at 2.8 µM in [2], 0.4 µM in assay [5] and 0.6 µM in assay [6]. In addition, in assay [3], the inhibition result was “Active”. In addition, in assay [4], the inhibition entry was “inactive”.

As for `c1ccc(Nc2cccc3ccccc23)cc1`, the inhibition result in [3] is “Active”. Also, the affinity in assay [7] corresponds to a Ki of 32 µM.

Regarding `O=C(O)c1cccc(Nc2cccc3c(O)cccc23)c1`, the inhibition entry in assay [3] was “Active”. For the same molecule, the Ki in assay [1] came out at 2.9 µM.

On to `O=C(O)c1ccccc1Nc1ccc(O)c2ccccc12`, for which the inhibition entry in [3] was “Active”. In addition, in assay [1], the Ki came to 2.7 µM.

`CCOC(=O)c1ccccc1Nc1cccc2c(O)cccc12`: the inhibition result in [3] is “Active”. Also, affinity in [1] was put at a Ki of 7.4 µM.

As for `CCOC(=O)c1cccc(Nc2cccc3c(N)cccc23)c1`, the inhibition result in assay [3] is “Active”. Also, in assay [1], the affinity, expressed as Ki, was 36 µM.

Consider `O=C(O)c1ccccc1Nc1cccc2ccccc12`, for which, in assay [2], the affinity corresponds to a Ki of 22 µM. Also, in assay [3], the inhibition result was “Active”.

With `COc1cc(Nc2ccccc2C(=O)O)c2ccccc2c1`, the inhibition result in assay [3] was “Active”. Further, in assay [1], the Ki was found to be 16.9 µM.

With `CCOC(=O)c1ccccc1Nc1ccc(OC)c2ccccc12`, the inhibition result in assay [3] is “Active”. This molecule also registered a Ki in assay [1] of 6.9 µM.

For `Nc1cccc2c(Nc3ccccc3C(=O)O)cccc12`, in [3], the inhibition result was “Active”. In [1], this molecule came in with a Ki of 6.5 µM.

On to `CCOC(=O)c1ccccc1C(=O)c1cccc2ccccc12`, for which the inhibition entry in [3] was “Active”. Besides, the Ki in [7] amounted to 54 µM.

For `CCOC(=O)c1ccccc1Nc1cc(OC)cc2ccccc12`, in [2], the Ki was 12.5 µM. The inhibition entry in assay [3] was “Active”.

On to `CCOC(=O)c1cccc(Nc2ccc(OC)c3ccccc23)c1`, for which the inhibition entry in assay [3] was “Active”. This molecule also displayed a Ki in assay [1] of 11.9 µM.

Take `COc1ccc(Nc2cccc(C(=O)O)c2)c2ccccc12`: in assay [2], the Ki was 45 µM. The inhibition result in assay [3] is “Active”.

For the molecule `O=C(O)c1ccccc1C(=O)c1cc(O)cc2ccccc12`, the inhibition entry in assay [3] was “Active”. Besides, the Ki in assay [1] was determined as 34 µM.

Regarding `Nc1cccc2c(Nc3cccc(C(=O)O)c3)cccc12` [listing 2 of 3 here], the Ki in [5] came out at 4 µM; in assay [6], 0.6 µM.

`O=C(O)c1cccc(Nc2ccc(O)c3ccccc23)c1` came in with a Ki in assay [2] of 6.4 µM. Also, the inhibition entry in assay [3] was “Active”.

With `Nc1cccc2c(Nc3cccc(C(=O)O)c3)cccc12` [listing 3 of 3 here], the inhibition result in [3] and in assay [8] was “Active” throughout.

In the case of `O=C(O)c1ccccc1Nc1cc(O)cc2ccccc12`, the inhibition entry in [3] is “Active”. This molecule also displayed a Ki in [1] of 5.1 µM.

In assay [2], `COc1ccc(Nc2ccccc2C(=O)O)c2ccccc12` yielded a Ki of 6.1 µM. Further, the inhibition entry in assay [3] was “Active”.

With `COc1cc(C(=O)c2ccccc2C(=O)O)c2ccccc2c1`, the inhibition result in assay [3] is “Active”. This molecule registered a Ki in assay [7] of 36 µM.

On to `Nc1ccc(Nc2cccc(C(=O)O)c2)c2ccccc12`, for which the inhibition result in [3] and in assay [9] was “Active” throughout. The molecule further registered a Ki in assay [1] of 1.4 µM.

For `O=C(O)c1cccc(Nc2cccc3ccccc23)c1`, in [3], the inhibition result is “Active”. In addition, the Ki in assay [7] stood at 30 µM.

For the molecule `COc1cc(Nc2cccc(C(=O)O)c2)c2ccccc2c1`, in assay [2], the Ki stood at 55 µM. For the same molecule, the inhibition entry in assay [3] is “Active”.

`O=C(O)c1ccccc1Nc1cccc2c(O)cccc12`: the inhibition entry in assay [3] was “Active”. Also, the Ki in assay [1] stood at 13.4 µM.

Turning to `CCOC(=O)c1cccc(Nc2cccc3c(O)cccc23)c1`, the inhibition entry in assay [3] is “Active”. The molecule also displayed a Ki in assay [1] of 4.9 µM.

Consider `O=C(O)c1cccc(Nc2cc(O)cc3ccccc23)c1`, for which the inhibition entry in [3] is “Active”. Besides, in assay [1], the Ki is 5.8 µM.

Turning to `O=C(O)c1ccccc1C(=O)c1cccc2ccccc12`, in assay [3], the inhibition entry was “Active”. Moreover, in [7], the affinity, expressed as Ki, was 69 µM.

In turn, `CCOC(=O)c1cccc(Nc2cccc3ccccc23)c1` registered a Ki in assay [2] of 7.3 µM. For the same molecule, the inhibition result in [3] was “Active”. Also, the result in the assay with A2058 was Active.

For the molecule `CCOC(=O)c1ccccc1Nc1cccc2c(N)cccc12`, the inhibition result in assay [3] was “Active”. Moreover, in [1], the inhibitory constant (Ki) was 9.9 µM.

Take `COc1ccc(C(=O)c2ccccc2C(=O)O)c2ccccc12`: the inhibition entry in assay [3] is “Active”. The affinity in assay [1], expressed as Ki, was 7.1 µM.
